Measurements as given in ChEMBL document CHEMBL4837219, “Chemical modification of NSC12 leads to a specific FGF-trap with antitumor activity in multiple myeloma” (Eur J Med Chem, 2021).
pIC50: −log10 of the molar value. Each block holds one compound with its values, some of them ahead of it. Activity calls are given as the source filed them. No cut-off for these calls is given here.

What was measured:
KMS-11 [1] = experiment: Trapping activity at FGF in human KMS-11 cells assessed as inhibition of FGFR3 phosphorylation at 6 uM measured after 6 hrs by western blot analysis; assay type: cell-based
Method in brief: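 KMS-11 cells treated for 6 h with compound at 6.0 µM, then lysed in NP-40 buffer containing orthovanadate and protease inhibitors. Phospho-FGFR3 detected by western blot with anti-phospho-Y724 antibody, using β-actin or α-tubulin as loading control. Result expressed as % inhibition of FGFR3 phosphorylation by densitometry.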

KMS-11 [2] = experiment: Antiproliferative activity against human KMS-11 cells assessed as reduction in cell viability incubated for 48 hrs by propidium iodide staining-based flow cytometric analysis; assay type: functional; conditions: KMS-11, 48 h
Method in brief: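 KMS-11 cells (maintained in RPMI1640 with 10% heat-inactivated FBS and 2.0 mM glutamine) exposed to increasing concentrations of compound for 48 h. Viable PI-negative cells counted by flow cytometry using the analyzer's absolute counting function. IC50 is the concentration giving 50% inhibition of proliferation, taken as the mean of at least 2 experiments run in triplicate.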

[3] = Total plasma concentration in NOD-SCID mouse at 7.5 mg/kg, ip measured after 90 mins by HPLC/MS/MS analysis; assay type: ADME, organism-based
Method in brief: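 A single 7.5 mg/kg i.p. dose given to eight-week-old NOD/SCID mice (n = 4). Blood collected at 90 min. Plasma treated with acetonitrile containing internal standard (1:2) to precipitate protein, centrifuged, and the supernatant analyzed by C18 gradient HPLC-MS/MS in ESI-negative MRM mode. Calibration in spiked blank plasma, linear over 1–1000 nM, LOQ 1 nM. Values are mean ± SEM.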

Compound: C[C@]12CC[C@H]3[C@@H](CC=C4C[C@@H](OCCO)CC[C@@]43C)[C@@H]1CC[C@@H]2[C@H](O)CC(O)(C(F)(F)F)C(F)(F)F
inhibition (KMS-11 [1]): 85%
pIC50 (KMS-11 [2]): 5.11

Compound: C[C@]12CC[C@H]3[C@@H](CC=C4C[C@@H](O)CC[C@@]43C)[C@@H]1CC[C@@H]2[C@@H](O)CC(N)=O
inhibition (KMS-11 [1]): 17%

Compound: C[C@]12CC[C@H]3[C@@H](CC=C4CC(=O)CC[C@@]43C)[C@@H]1CC[C@@H]2[C@H](O)CC(O)(C(F)(F)F)C(F)(F)F
inhibition (KMS-11 [1]): 69%

Compound: C[C@]12CC[C@H]3[C@@H](CC=C4C[C@@H](O)CC[C@@]43C)[C@@H]1CC[C@@H]2C(O)CC(O)c1ccccc1 (stereo in doubt; 11a)
inhibition (KMS-11 [1]): 49%

Compound: C[C@]12CC[C@H]3[C@@H](CC=C4CC(=O)CC[C@@]43C)[C@@H]1CC[C@@H]2[C@@H](O)CC(O)(C(F)(F)F)C(F)(F)F
inhibition (KMS-11 [1]): 91%
pIC50 (KMS-11 [2]): 5.47

Compound: C[C@]12CC[C@H](O)C[C@@H]1CC[C@@H]1[C@@H]2CC[C@]2(C)[C@@H]([C@@H](O)CC(O)(C(F)(F)F)C(F)(F)F)CC[C@@H]12
inhibition (KMS-11 [1]): 89%
pIC50 (KMS-11 [2]): 5.54

Compound: CC(C)(O)C[C@@H](O)[C@H]1CC[C@H]2[C@@H]3CC=C4C[C@@H](O)CC[C@]4(C)[C@H]3CC[C@]12C
inhibition (KMS-11 [1]): 32%

Compound: C[C@]12CC[C@H]3[C@@H](CC=C4CC(=NO)CC[C@@]43C)[C@@H]1CC[C@@H]2[C@@H](O)CC(O)(C(F)(F)F)C(F)(F)F
inhibition (KMS-11 [1]): 51%

Compound: C[C@]12CC[C@H]3[C@@H](CC=C4C[C@@H](O)CC[C@@]43C)[C@@H]1CC[C@@H]2[C@@H](O)CC(=O)O
inhibition (KMS-11 [1]): 41%

Compound: C[C@]12CC[C@H]3[C@@H](CC=C4C[C@@H](O)CC[C@@]43C)[C@@H]1CC[C@@H]2[C@@H](O)CCO
inhibition (KMS-11 [1]): 57%

Compound: C[C@]12CC[C@H]3[C@@H](CC=C4C[C@@H](O)CC[C@@]43C)[C@@H]1CC[C@@H]2C(O)CC(O)c1ccccc1 (stereo in doubt; 11b)
inhibition (KMS-11 [1]): 68%

concentration at 1.5 h [3]: 93.1 nM
Compound: C[C@]12CC[C@H]3[C@@H](CC=C4C[C@@H](O)CC[C@@]43C)[C@@H]1CC[C@@H]2[C@H](O)CC(O)(C(F)(F)F)C(F)(F)F
inhibition (KMS-11 [1]): inactive

Compound: C[C@]12CC[C@H]3[C@@H](CC=C4C/C(=N\O)CC[C@@]43C)[C@@H]1CC[C@@H]2[C@H](O)CC(O)(C(F)(F)F)C(F)(F)F
inhibition (KMS-11 [1]): 80%

Compound: C[C@]12CC[C@H]3[C@@H](CC=C4C[C@@H](O)CC[C@@]43C)[C@@H]1CC[C@@H]2C(O)CC(O)c1ccccc1 (stereo in doubt; 11c)
inhibition (KMS-11 [1]): 28%

Compound: C[C@]12CC[C@H]3[C@@H](CC=C4C[C@@H](O)CC[C@@]43C)[C@@H]1CC[C@@H]2[C@H](O)CCO
inhibition (KMS-11 [1]): inactive
